Test results from ChEMBL document CHEMBL1212827, “Unnatural amino acid side chains as S1, S1', and S2' probes yield cationic antimicrobial peptides with stability toward chymotryptic degradation” (J Med Chem, 2010).
≈ marks a conversion by molar mass, not a printed value. Non-standard residues stand in square brackets, D forms with d. Residues, ends and D or L forms follow the SMILES beside them. *: point of attachment. Phe(4-guanidino) = N=C(N)Nc1ccc(C[C@H](N)C(=O)O)cc1; Bip = N[C@@H](Cc1ccc(-c2ccccc2)cc1)C(=O)O; Dip = N[C@H](C(=O)O)C(c1ccccc1)c1ccccc1; Phe(4-NH2) = Nc1ccc(C[C@H](N)C(=O)O)cc1; hArg = N=C(N)NCCCC[C@H](N)C(=O)O; Agp = N=C(N)NC[C@H](N)C(=O)O; NHPhenethyl = c1ccc(CCN*)cc1; Orn = NCCC[C@H](N)C(=O)O; NHBn = c1ccc(CN*)cc1

What was measured:
Escherichia coli = test: Antibacterial activity against Escherichia coli ATCC 25922; assay type: functional
Staphylococcus aureus [1] = test: Antibacterial activity against methicillin-resistant Staphylococcus aureus ATCC 33591; assay type: functional
Staphylococcus aureus [2] = test: Antibacterial activity against Staphylococcus aureus ATCC 25923; assay type: functional
[3] = Stability of the compound in 0.1 M NH4HCO3 buffer at pH 8.2 assessed as half life in presence of chymotrypsin; assay type: physicochemical; conditions: for half-life: chymotrypsin in NH4HCO3 buffer; for t1/2: isolated protein
Summary of the method: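 Peptide 1 mg/mL stock; chymotrypsin 1 mg per 50 mL buffer; both diluted tenfold into 0.1 M NH4HCO3 pH 8.2 and incubated at 37 °C. Aliquots quenched with water/acetonitrile 60/40 containing 0.5% TFA and run on RP-HPLC. Half-life calculated from 214 nm peak areas over the first 5 h. Under 10% degradation at 24 h counted as stable. Enzyme-free samples at 0 and 24 h served as controls.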

[4] = Toxicity in human RBC assessed as hemolysis at 1 mM after 30 mins relative to control; assay type: cell-based, Erythrocyte; conditions: red blood cells (RBC), read-out: Activity
Summary of the method: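 Fresh heparinized human erythrocytes, washed in normal saline. Peptides at 25–1000 μg/mL with 1% v/v final erythrocytes, 30 min at 37 °C with agitation. Supernatant OD read at 405 nm. Saline served as 0% and 1% Triton X as 100% hemolysis; percent lysis taken relative to their difference.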

[5] = Binding affinity to chymotrypsin by isothermal titration […]
Summary of the method: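 Isothermal titration calorimetry at 25 °C in 0.1 M NH4HCO3 pH 8.2. Peptide (2.1 mM in syringe) injected in 20 aliquots of 5 μL into stirred (150 rpm) chymotrypsin (0.1 mM), 400 s between injections. First injection point discarded. KD fitted from heats of interaction.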

Structure (SMILES) | Activity (Escherichia coli) [µM] | MIC (Staphylococcus aureus [1]) [µM] | MIC (Staphylococcus aureus [2]) [µM] | half-life [3] [h] | hemolysis at 0.5 h, 1000 µM [4] [%] | Kd [5] [µM] | t1/2 [3]
N=C(N)NCCC[C@H](NC(=O)[C@@H](N)CCCNC(=N)N)C(=O)N[C@@H](Cc1c[nH]c2ccccc12)C(=O)NCc1ccccc1 (H-Arg-Arg-Trp-NHBn) | >200 | 26 (≈ 15.7 µg/mL) | 79 (≈ 47.9 µg/mL) | 7 | – | – | –
N=C(N)NCCC[C@H](NC(=O)[C@H](Cc1ccccc1)NC(=O)[C@@H](N)CCCNC(=N)N)C(=O)NCc1ccccc1 (H-Arg-Phe-Arg-NHBn) | >200 | 83 (≈ 47 µg/mL) | 165 (≈ 93.5 µg/mL) | 3 | – | – | –
NC(=O)[C@H](CCCN=C(N)N)NC(=O)[C@H](Cc1c[nH]c2ccccc12)NC(=O)[C@@H](N)CCCN=C(N)N (H-Arg-Trp-Arg-NH2) | >200 | > 200 | > 200 | 5 | > 134 | – | –
N=C(N)NCCC[C@H](NC(=O)[C@H](Cc1c[nH]c2ccccc12)NC(=O)[C@@H](N)CCCNC(=N)N)C(=O)NCc1ccccc1 (H-Arg-Trp-Arg-NHBn) | >200 | 132 (≈ 80 µg/mL) | 79 (≈ 47.9 µg/mL) | 2 | > 5 | – | –
N=C(N)NCCC[C@H](NC(=O)[C@H](Cc1c[nH]c2ccccc12)NC(=O)[C@@H](N)CCCNC(=N)N)C(=O)NCCc1ccccc1 (H-Arg-Trp-Arg-NHPhenethyl) | >200 | 26 (≈ 16.1 µg/mL) | 52 (≈ 32.2 µg/mL) | 0.5 | – | – | –
N=C(N)NCCC[C@H](N)C(=O)N[C@@H](Cc1c[nH]c2ccccc12)C(=O)N[C@@H](CCCCN)C(=O)NCc1ccccc1 (H-Arg-Trp-Lys-NHBn) | >200 | 54 (≈ 31.2 µg/mL) | 163 (≈ 94.2 µg/mL) | 4 | – | – | –
N=C(N)NCCC[C@H](N)C(=O)N[C@@H](Cc1c[nH]c2ccccc12)C(=O)N[C@@H](CNC(=N)N)C(=O)NCc1ccccc1 (H-Arg-Trp-[Agp]-NHBn) | >200 | 16 (≈ 9.24 µg/mL) | 54 (≈ 31.2 µg/mL) | – | > 2 | 61.1 | Stable
N=C(N)NCCC[C@H](N)C(=O)N[C@@H](Cc1c[nH]c2ccccc12)C(=O)N[C@@H](CCCN)C(=O)NCc1ccccc1 (H-Arg-Trp-[Orn]-NHBn) | >200 | 55 (≈ 31 µg/mL) | 110 (≈ 62 µg/mL) | 20 | > 1 | – | –
N=C(N)NCCC[C@H](N)C(=O)N[C@@H](Cc1c[nH]c2ccccc12)C(=O)N[C@@H](Cc1ccc(N)cc1)C(=O)NCc1ccccc1 (H-Arg-Trp-[Phe(4-NH2)]-NHBn) | >200 | 79 (≈ 48.3 µg/mL) | 157 (≈ 96 µg/mL) | – | > 5 | – | Stable
N=C(N)NCCC[C@H](N)C(=O)N[C@@H](Cc1c[nH]c2ccccc12)C(=O)N[C@@H](Cc1ccc(NC(=N)N)cc1)C(=O)NCc1ccccc1 (H-Arg-Trp-[Phe(4-guanidino)]-NHBn) | >200 | 10 (≈ 6.54 µg/mL) | 50 (≈ 32.7 µg/mL) | 4 | – | – | –
N=C(N)NCCCC[C@H](NC(=O)[C@H](Cc1c[nH]c2ccccc12)NC(=O)[C@@H](N)CCCNC(=N)N)C(=O)NCc1ccccc1 (H-Arg-Trp-[hArg]-NHBn) | >200 | 52 (≈ 32.2 µg/mL) | 78 (≈ 48.3 µg/mL) | 1 | – | – | –
N=C(N)NCCC[C@H](NC(=O)[C@H](Cc1ccc(-c2ccccc2)cc1)NC(=O)[C@@H](N)CCCNC(=N)N)C(=O)NCc1ccccc1 (H-Arg-[Bip]-Arg-NHBn) | >200 | 15 (≈ 9.64 µg/mL) | 10 (≈ 6.43 µg/mL) | – | > 5 | 18.4 | Stable
N=C(N)NCCC[C@H](NC(=O)[C@@H](NC(=O)[C@@H](N)CCCNC(=N)N)C(c1ccccc1)c1ccccc1)C(=O)NCc1ccccc1 (H-Arg-[Dip]-Arg-NHBn) | >200 | 10 (≈ 6.43 µg/mL) | 25 (≈ 16.1 µg/mL) | – | > 10 | – | Stable
N=C(N)NCCC[C@H](N)C(=O)N[C@@H](Cc1ccc(N)cc1)C(=O)N[C@@H](Cc1c[nH]c2ccccc12)C(=O)NCc1ccccc1 (H-Arg-[Phe(4-NH2)]-Trp-NHBn) | >200 | 79 (≈ 48.3 µg/mL) | 157 (≈ 96 µg/mL) | 17 | – | – | –
N=C(N)NCCC[C@H](N)C(=O)N[C@@H](Cc1ccc(NC(=N)N)cc1)C(=O)N[C@@H](Cc1c[nH]c2ccccc12)C(=O)NCc1ccccc1 (H-Arg-[Phe(4-guanidino)]-Trp-NHBn) | >200 | 15 (≈ 9.81 µg/mL) | 50 (≈ 32.7 µg/mL) | – | > 2 | – | Stable
